Experimental data collected from several papers.
Target: Serine/threonine-protein kinase WNK1 (WNK1, Homo sapiens, UniProt Q9H4A3)

CC(C)CC(=O)N1CCc2nc(-c3ccc(Br)cc3)nc(N(C)Cc3ccccc3)c2C1  remaining binding (cell-free assay, competition with immobilised ligand; 0.1 µM): 100%
FC(F)(F)Oc1cccc(-c2cnc3ccc(-c4ccncc4)nn23)c1  remaining binding (binding, competition with immobilised ligand; 5 µM): 79%
CC(C)(O)c1cncc(-c2nc3ccc(F)cc3n2C2CC2)c1  remaining binding (cell-free assay, competition with immobilised ligand; 1 µM): 100%
Cc1cnc(Nc2ccc(C(=O)N3CCC(N4CCCC4)CC3)cc2)nc1-c1cc2ccccc2s1  remaining binding (binding, competition with immobilised ligand; 1 µM): 90%
CS(=O)(=O)N1CCCC(NC(=O)[C@H](CCC2CCCCC2)NC(=O)c2ccc(CNC(=O)c3cnc4ccccn34)cc2)C1 (stereo partly shown)  remaining binding (cell-free assay, competition with immobilised ligand; 0.1 µM): 99%
O=C(NCC1CCOCC1)c1n[nH]cc1NC(=O)c1c(F)cccc1F  remaining binding (binding, competition with immobilised ligand; 1 µM): 100%
COc1ccnn2ncc(-c3ccnc(N(C)C)n3)c12  remaining binding (binding; 1 µM): 100%
COc1cnc(Nc2cccc(S(N)(=O)=O)c2)nc1N1CCN(c2ccccc2)CC1  remaining binding (binding, competition with immobilised ligand; 1 µM): 88%
COc1ncc2cc3ccccc3nc2c1C#N  remaining binding (cell-free assay, competition with immobilised ligand; 5 µM): 95%
F[C@@H]1CCN(c2nccc(-c3cnn4ncccc34)n2)C1  remaining binding (binding; 1 µM): 100%
CCN1CCN(Cc2ccc(C(=O)Nc3ccc(C)c(Oc4ccc5c(c4)CC(=O)N5)c3)cc2C(F)(F)F)CC1  remaining binding (binding, competition with immobilised ligand; 1 µM): 100%
N[C@H]1CCN(c2nccc(-c3cnn4ncccc34)n2)C1  remaining binding (binding; 1 µM): 8.4%
NS(=O)(=O)c1cc(NC(=O)C2(c3ccccc3Cl)CC2)ccc1Oc1cccc(Cl)c1  remaining binding (cell-free assay, competition with immobilised ligand; 1 µM): 88%
CC1CCCN1c1nccc(-c2cnn3ncccc23)n1 (stereo not shown)  remaining binding (binding; 1 µM): 98%
Cc1cc(-n2nc(Cc3cc(F)cc(C(F)(F)F)c3)nc2C)ccc1C(N)=O  remaining binding (cell-free assay, competition with immobilised ligand; 1 µM): 100%
Cc1cnn2ncc(-c3ccnc(N(C)C)n3)c2c1  remaining binding (binding; 1 µM): 94%
O=C(c1ccc(Nc2ncc(Cl)c(-c3ccc(Cl)s3)n2)cc1)N1CCC(N2CCCC2)CC1  remaining binding (binding, competition with immobilised ligand; 1 µM): 95%
CN(C)c1nccc(-c2cnc3ncccn23)n1  remaining binding (binding; 1 µM): 100%
Cc1nccc(COC(=O)N2C[C@@H]3[C@@H](CNC(=O)c4ccc5[nH]nnc5c4)[C@@H]3C2)n1  remaining binding (cell-free assay, competition with immobilised ligand; 1 µM): 86%
